Holding throughout (assay type): functional
Test [1] has as its system Enterococcus faecium. The experiment in a line: Antibacterial activity against quinupristin-dalfopristin resistant and ermB gene expressing Enterococcus faecium isolate CS121 containing streptogramin A resistance genes vatG and vgaD isolated from poultry stool samples.
Test [2] concerns Enterococcus faecium. Put plainly: Antibacterial activity against quinupristin-dalfopristin resistant and ermB gene expressing Enterococcus faecium isolate CS106 containing streptogramin A resistance genes vatG and vgaD isolated from poultry stool samples.
In test [3] the test system is Enterococcus faecium. The experiment in a line: Antibacterial activity against quinupristin-dalfopristin resistant and ermB gene expressing Enterococcus faecium isolate CS103 containing streptogramin A resistance genes vatG and vgaD isolated from poultry stool samples.
Test [4] has as its system Enterococcus faecium. Put plainly: Antibacterial activity against quinupristin-dalfopristin resistant and ermB gene expressing Enterococcus faecium isolate CS098 containing streptogramin A resistance genes vatG and vgaD isolated from poultry stool samples.
In test [5] the test system is Enterococcus faecium. Put plainly: Antibacterial activity against quinupristin-dalfopristin resistant and ermB gene expressing Enterococcus faecium isolate AS115 containing streptogramin A resistance genes vatG and vgaD isolated from poultry stool samples. In outline:
(§1)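 Isolates were recovered from fecal samples (human, poultry, swine; 2000/2003) or retail meat (2003). Samples were enriched in Enterococcosel broth for 48 h at 37°C, then streaked on Enterococcosel agar containing Q-D at 2 μg/ml to select resistant E. faecium. vatG and vgaD were detected by PCR with gene-specific primers: 30 cycles, annealing at 55°C.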

The test system of test [6] is Enterococcus faecium. Put plainly: Antibacterial activity against quinupristin-dalfopristin resistant and ermB and vanA gene expressing Enterococcus faecium isolate C19 containing streptogramin A resistance genes vatG and vgaD isolated from poultry stool samples.
Test [7] concerns Enterococcus faecium. The experiment in a line: Antibacterial activity against quinupristin-dalfopristin resistant and ermB and vanA gene expressing Enterococcus faecium isolate A15 containing streptogramin A resistance genes vatG and vgaD isolated from poultry stool samples. In outline:
as §1

Test [8] relates to Enterococcus faecium. The experiment in a line: Antibacterial activity against quinupristin-dalfopristin resistant Enterococcus faecium isolate ES022 containing streptogramin A resistance genes vatG and vgaD isolated from swine stool samples.
For test [9], the system named is Enterococcus faecium. Put plainly: Antibacterial activity against quinupristin-dalfopristin resistant and ermB gene expressing Enterococcus faecium isolate KS46 containing streptogramin A resistance genes vatG and vgaD isolated from healthy human stool samples.
The subject of test [10] is Enterococcus faecium. The experiment in a line: Antibacterial activity against quinupristin-dalfopristin resistant and ermB gene expressing Enterococcus faecium isolate JS79 containing streptogramin A resistance genes vatG and vgaD isolated from healthy human stool samples.
For test [11], the system named is Enterococcus faecium. The experiment in a line: Antibacterial activity against quinupristin-dalfopristin resistant and vanA gene expressing Enterococcus faecium isolate GAV04 containing streptogramin A resistance genes vatG and vgaD isolated from chicken meat samples.
The subject of test [12] is Enterococcus faecium. The experiment in a line: Antibacterial activity against quinupristin-dalfopristin resistant and vanA gene expressing Enterococcus faecium isolate GAV12 containing streptogramin A resistance genes vatG and vgaD isolated from chicken meat samples. The method in brief: as §1
The subject of test [13] is Enterococcus faecium. The experiment in a line: Antibacterial activity against quinupristin-dalfopristin abd erythromycin sensitive aEnterococcus faecium U201 transconjugants receiving ermB genes and vatG gene from quinupristin-dalfopristin resistant Enterococcus faecium isolate. In outline:
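Transconjugants came from broth mating: donor and recipient overnight M17 cultures were mixed 1:1 into fresh M17 broth for 6 h at 37°C. Selection was on BHI agar with erythromycin (100 μg/ml) and ampicillin (100 μg/ml) for 24 h at 37°C. The erythromycin and Q-D MICs were compared with the donor's.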

≈ marks a conversion by molar mass, not a printed value.

Broadly, the MIC is the lowest concentration found to suppress growth. Read a high MIC as a need for much substance.

As to `CC[C@H]1OC(=O)[C@H](C)[C@@H](O[C@H]2C[C@@](C)(OC)[C@@H](O)[C@H](C)O2)[C@H](C)[C@@H](O[C@@H]2O[C@H](C)C[C@H](N(C)C)[C@H]2O)[C@](C)(O)C[C@@H](C)C(=O)[C@H](C)[C@@H](O)[C@]1(C)O` [ERYTHROMYCIN], the MIC against Enterococcus faecium [1], against Enterococcus faecium [2], against Enterococcus faecium [3], in the test with Enterococcus faecium [4], with Enterococcus faecium [5] and in the test with Enterococcus faecium [6] was 256 mg/L (≈ 349 µM) each time. The MIC in the test with Enterococcus faecium [7] was 256 mg/L (≈ 349 µM); against Enterococcus faecium [8], 0.1 mg/L (≈ 0.136 µM); with Enterococcus faecium [9] it was 256 mg/L (≈ 349 µM); against Enterococcus faecium [10], 256 mg/L (≈ 349 µM); against Enterococcus faecium [11] it was below 1 mg/L; against Enterococcus faecium [12] it was below 1 mg/L. Moreover, the lowest concentration to inhibit growth against Enterococcus faecium [13] (MIC) was 256 mg/L (≈ 349 µM).
On to `CN[C@H](CC(C)C)C(=O)N[C@H]1C(=O)N[C@@H](CC(N)=O)C(=O)N[C@H]2C(=O)N[C@H]3C(=O)N[C@H](C(=O)N[C@H](C(=O)O)c4cc(O)cc(O)c4-c4cc3ccc4O)[C@H](O)c3ccc(c(Cl)c3)Oc3cc2cc(c3O[C@@H]2O[C@H](CO)[C@@H](O)[C@H](O)[C@H]2O[C@H]2C[C@](C)(N)[C@H](O)[C@H](C)O2)Oc2ccc(cc2Cl)[C@H]1O` [VANCOMYCIN], for which the MIC was below 1 mg/L in the test with Enterococcus faecium [1]; below 1 mg/L against Enterococcus faecium [2]; below 1 mg/L in the test with Enterococcus faecium [3]; below 1 mg/L in the test with Enterococcus faecium [4]; below 1 mg/L against Enterococcus faecium [5]; 256 mg/L (≈ 177 µM) against Enterococcus faecium [6]. Further, the minimum inhibitory concentration (MIC) is 256 mg/L (≈ 177 µM) in the test on Enterococcus faecium [7]; below 1 mg/L against Enterococcus faecium [8]; below 1 mg/L in the test on Enterococcus faecium [9]; below 1 mg/L against Enterococcus faecium [10]; 256 mg/L (≈ 177 µM) with Enterococcus faecium [11]; 256 mg/L (≈ 177 µM) in the test with Enterococcus faecium [12].

Values taken from ChEMBL document CHEMBL1687788, “Characterization of two newly identified genes, vgaD and vatH, [corrected] conferring resistance to streptogramin A in Enterococcus faecium” (2010).
